Results on three molecules are retold here after publication PMC1301599 (Nucleic Acids Research, 2005).

What all share (format): cell-based
Series [1] concerns HIV-1 Tat-dependent trans-activation (TAR RNA; HIV-1 LTR firefly luciferase) in HeLa Tet-Off/Tat/luc-f/luc-R cells. Nature of the series: Inhibition of Tat-dependent trans-activation in HeLa cell reporter assay. The following applies: for reduction of firefly luciferase activity, 6 h delivery with chloroquine: 6 h incubation in presence of 100 µM chloroquine, then 18 h growth, 0.312-2.5 µM. The essentials:
(§1)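 HeLa Tet-Off/Tat/luc-f/luc-R cells (HIV-1 LTR-firefly, CMV-Renilla), 10 × 10^3/well, grown 24 h at 37°C. They were exposed 6 h in Opti-MEM with 100 µM chloroquine, with or without test compound diluted from 2.5 µM in that medium. Cells were PBS-washed, then grown 18 h in DMEM/10% FBS. Lysate firefly and Renilla luminescence was read sequentially, normalised to parallel-plate viability absorbance, and expressed as % of cells without test compound. Two replicates, three experiments.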
For orientation: A reporter such as luciferase makes a cellular process visible.

Series [2] deals with constitutive CMV promoter-directed Renilla luciferase in HeLa Tet-Off/Tat/luc-f/luc-R cells. Nature of the series: Control Renilla luciferase expression in HeLa cell reporter assay. The settings on record: chloroquine alone treatment; data not shown. In a few lines: as §1
The test system of series [3] is HeLa Tet-Off/Tat/luc-f/luc-R cells. Nature of the series: Toxicity assay. The following applies: 100 µM chloroquine; data not shown. In a few lines: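 This ran on a duplicate plate of HeLa Tet-Off/Tat/luc-f/luc-R cells (10 × 10^3/well, 24 h at 37°C). The plate got 6 h with 100 µM chloroquine in Opti-MEM, then a PBS wash and 18 h in DMEM/10% FBS. Live cells were quantified colorimetrically with the CellTiter 96 AQueous One reagent, absorbance at 490 nm. Two replicates in each of three experiments.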

Take `CCN(CC)CCCC(C)Nc1ccnc2cc(Cl)ccc12` (centres unmarked) [chloroquine]: the “level of firefly luciferase activity, chloroquine alone” value in series [1] (100 µM chloroquine, no CPP–PNA) is given as “not significantly affected”. In addition, the “level of Renilla luciferase, chloroquine alone” value in series [2] was “reduction”. For the same molecule, the “HeLa cell viability, chloroquine alone” value in series [3] is on record as “No effect”.

As for “ATCGCTCGCACCATGC (disulfide) [scrambled conjugate 13]”, in series [1], the “reduction of firefly luciferase activity, 6 h delivery with chloroquine” value was “no inhibitory activity”.

For “CTCCGCAGCTCAGATC (disulfide) [mismatched conjugate 13]”, the “reduction of firefly luciferase activity, 6 h delivery with chloroquine” value in series [1] is recorded as “no inhibitory activity”.
